Laboratory results: ChEMBL document CHEMBL1129414, “Synthesis and cytotoxic and antitumor activity of esters in the 1,2-dihydroxy-1,2-dihydroacronycine series” (J Med Chem, 1996)
pIC50: −log10 of the molar value.

Columns and labels:
L1210 = assay: Compound was tested in vitro for cytotoxicity on L1210 leukemic cells by using MTT assay.; format: functional, cell-based; details: Mus musculus
Procedure, shortened: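 L1210 cells were grown in RPMI 1640 with 10% fetal calf serum, 2 mM L-glutamine and 10 mM HEPES (pH 7.4). Cells were exposed for 48 h to nine serial drug dilutions in triplicate, and viability was read by MTT. IC50 is the concentration halving optical density versus untreated controls, given as mean ± SEM of at least 3 independent experiments.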

MC-38 [1] = assay: Compound was tested for antitumor activity against colon 38 adenocarcinoma cells at the dose of 6.25 mg/kg ip.; format: functional, Mus musculus
P388 [2] = assay: Compound was tested for antitumor activity against P388 leukemia cells at the dose of 12.5 mg/kg ip.; format: functional, Mus musculus
P388 [3] = assay: Compound was tested for antitumor activity against P388 leukemia cells at the dose of 50 mg/kg ip.; format: functional, Mus musculus
MC-38 [4] = assay: Compound was tested for antitumor activity against colon 38 adenocarcinoma cells at the dose of 12.5 mg/kg ip.; format: functional, Mus musculus
P388 [5] = assay: Compound was tested for antitumor activity against P388 leukemia cells at the dose of 12.5 mg/kg ip.; details: Mus musculus
P388 [6] = assay: Compound was tested for antitumor activity against P388 leukemia cells at the dose of 25 mg/kg iv.; format: functional, Mus musculus
P388 [7] = assay: Compound was tested for antitumor activity against P388 leukemia cells at the dose of 25 mg/kg ip.; format: functional, Mus musculus
MC-38 [8] = assay: Compound was tested for antitumor activity against colon 38 adenocarcinoma cells at the dose of 200 mg/kg ip.; format: functional, Mus musculus
P388 [9] = assay: Compound was tested for antitumor activity against P388 leukemia cells at the dose of 200 mg/kg ip.; format: functional, Mus musculus

Work on COc1cc2c(c3c1c(=O)c1ccccc1n3C)[C@@H](O)[C@@H](OC(=O)c1ccccc1)C(C)(C)O2 yielded a pIC50 (L1210) of 5.15, an Activity (MC-38 [1]) of 18% and an Activity (P388 [2]) of 258%.
In the case of COc1cc2c(c3c1c(=O)c1ccccc1n3C)[C@@H](OC(C)=O)[C@@H](OC(=O)c1ccccc1)C(C)(C)O2, the pIC50 (L1210) was 5.30, the Activity (P388 [3]) was 201% and the Activity (MC-38 [4]) was 13%.
Work on COc1cc2c(c3c1c(=O)c1ccccc1n3C)[C@@H](O)[C@@H](O)C(C)(C)O2 yielded a pIC50 (L1210) of 4.09.
For COc1cc2c(c3c1c(=O)c1ccccc1n3C)[C@@H](O)[C@@H](OC(C)=O)C(C)(C)O2, the pIC50 (L1210) was 5.05.
In the case of Cn1c2ccccc2c(=O)c2ccc3c(c21)[C@@H](O)[C@@H](O)C(C)(C)O3, the pIC50 (L1210) was less than 4.30.
For Cn1c2ccccc2c(=O)c2ccc3c(c21)[C@H]1OC(=O)O[C@H]1C(C)(C)O3, the pIC50 (L1210) was less than 4.30.
Work on CC(=O)O[C@@H]1c2c(ccc3c(=O)c4ccccc4n(C)c23)OC(C)(C)[C@@H]1OC(C)=O yielded a pIC50 (L1210) of less than 4.30.
Cn1c2ccccc2c(=O)c2ccc3c(c21)C=CC(C)(C)O3 showed a pIC50 (L1210) of 4.53.
COc1cc2c(c3c1c(=O)c1ccccc1n3C)[C@H]1OC(=O)O[C@H]1C(C)(C)O2 showed an Activity (P388 [5]) of 202%, a pIC50 (L1210) of 6.49 and an Activity (MC-38 [1]) of 68%.
COc1cc2c(c3c1c(=O)c1ccccc1n3C)[C@@H](OC(C)=O)[C@@H](OC(C)=O)C(C)(C)O2 showed a pIC50 (L1210) of 5.24, an Activity (P388 [6]) of 220% and an Activity (MC-38 [4]) of 0%. The Activity (P388 [7]) was 289%.
In the case of COc1cc2c(c3c1c(=O)c1ccccc1n3C)C=CC(C)(C)O2 [ACRONINE], the Activity (MC-38 [8]) was 4%, the pIC50 (L1210) was 4.62 and the Activity (P388 [9]) was 125%.
Work on COc1cc2c(c3c1c(=O)c1ccccc1n3C)CCC(C)(C)O2 [DIHYDROACRONYCINE] yielded a pIC50 (L1210) of 4.46.
